# Measurements reported in ChEMBL document CHEMBL4229449, “Synthesis and antimicrobial studies of hydrazone derivatives of 4-[3-(2,4-difluorophenyl)-4-formyl-1H-pyrazol-1-yl]benzoic acid and 4-[3-(3,4-difluorophenyl)-4-formyl-1H-pyrazol-1-yl]benzoic acid” (Bioorg Med Chem Lett, 2018).
# The source made the active and inactive calls. No cut-off for these calls is given here.
# Tests used:
# [1] = test system: Staphylococcus aureus; experiment: Antimicrobial activity against methicillin-resistant Staphylococcus aureus by broth microdilution method; assay type: functional
# [2] = test system: Bacillus subtilis; experiment: Antimicrobial activity against Bacillus subtilis by broth microdilution method; assay type: functional
# [3] = test system: Staphylococcus aureus; experiment: Antimicrobial activity against Staphylococcus aureus by broth microdilution method; assay type: functional
# [4] = test system: Acinetobacter baumannii; experiment: Antimicrobial activity against Acinetobacter baumannii by broth microdilution method; assay type: functional
# [5] = test system: Pseudomonas aeruginosa; experiment: Antimicrobial activity against Pseudomonas aeruginosa by broth microdilution method; assay type: functional, organism-based
# [6] = test system: Klebsiella aerogenes; experiment: Antimicrobial activity against Enterobacter aerogenes by broth microdilution method; assay type: functional, organism-based
# [7] = test system: HEK293; experiment: Cytotoxicity against human HEK293 cells assessed as reduction in cell viability at 50 ug/ml after 24 hrs by resazurin dye based method; conditions: hek293, 24 h
# Outline: (§1)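 HEK-293 human embryonic kidney cells were exposed to test compounds at 25 and 50 μg/mL and incubated for 24 h. Growth inhibition was read by resazurin assay and expressed as percent cell viability.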
# [8] = test system: HEK293; experiment: Cytotoxicity against human HEK293 cells assessed as reduction in cell viability at 25 to 50 ug/ml after 24 hrs by resazurin dye based method; conditions: hek293, 24 h; outline: as §1
# [9] = test system: Panel NCI-60 (60 carcinoma cell lines); experiment: Cytotoxicity against human NCI60 cells assessed as reduction in cell viability at 10 uM after 24 hrs by resazurin dye based method
# [10] = test system: Staphylococcus aureus; experiment: Growth inhibition of methicillin-sensitive Staphylococcus aureus UAMS-1 after 20 to 24 hrs by resazurin dye based method; assay type: functional
# [11] = test system: Staphylococcus aureus; experiment: Growth inhibition of methicillin-resistant Staphylococcus aureus LAC after 20 to 24 hrs by resazurin dye based method; assay type: functional
Compound,MIC [1],MIC [2],MIC [3],MIC [4],MIC [5],MIC [6],Activity [7] [%],Activity [8],Activity [9],MIC [10] [µg/mL],MIC [11] [µg/mL]
O=C(O)c1ccc(-n2cc(/C=N/N3CCCCC3)c(-c3ccc(F)cc3F)n2)cc1,inactive,inactive,inactive,inactive,inactive,inactive,,,,,
O=C(O)c1ccc(-n2cc(/C=N/Nc3ccccc3F)c(-c3ccc(F)c(F)c3)n2)cc1,12.5 µg/mL,12.5 µg/mL,12.5 µg/mL,6.25 µg/mL,inactive,inactive,> 80,Non-Toxic,Non-Toxic,,
O=C(O)c1ccc(-n2cc(/C=N/Nc3cccc(C(=O)O)c3)c(-c3ccc(F)cc3F)n2)cc1,inactive,inactive,inactive,inactive,inactive,inactive,,,,,
O=C(O)c1ccc(-n2cc(/C=N/Nc3cccc(F)c3)c(-c3ccc(F)c(F)c3)n2)cc1,12.5 µg/mL,12.5 µg/mL,12.5 µg/mL,6.25 µg/mL,inactive,inactive,> 80,Non-Toxic,Non-Toxic,,
O=C(O)c1ccc(-n2cc(/C=N/Nc3ccc(Cl)cc3Cl)c(-c3ccc(F)cc3F)n2)cc1,0.78 µg/mL,0.78 µg/mL,3.12 µg/mL,12.5 µg/mL,inactive,inactive,> 80,Non-Toxic,Non-Toxic,25,12.5
O=C(O)c1ccc(-n2cc(/C=N/Nc3ccc(Cl)cc3Cl)c(-c3ccc(F)c(F)c3)n2)cc1,1.56 µg/mL,0.78 µg/mL,1.56 µg/mL,3.12 µg/mL,inactive,inactive,,,,6.25,6.25
CN1CCN(/N=C/c2cn(-c3ccc(C(=O)O)cc3)nc2-c2ccc(F)c(F)c2)CC1,inactive,inactive,inactive,inactive,inactive,inactive,,,,,
O=C(O)c1ccc(-n2cc(/C=N/Nc3ccc(Br)cc3)c(-c3ccc(F)cc3F)n2)cc1,12.5 µg/mL,12.5 µg/mL,12.5 µg/mL,1.56 µg/mL,inactive,inactive,> 80,Non-Toxic,Non-Toxic,25,25
CN1CCN(/N=C/c2cn(-c3ccc(C(=O)O)cc3)nc2-c2ccc(F)cc2F)CC1,inactive,inactive,inactive,inactive,inactive,inactive,,,,,
COLISTIN,,,,12.5 µg/mL,0.78 µg/mL,0.39 µg/mL,,,,,
O=C(O)c1ccc(-n2cc(/C=N/Nc3ccc([N+](=O)[O-])cc3)c(-c3ccc(F)c(F)c3)n2)cc1,inactive,inactive,inactive,inactive,inactive,inactive,,,,,
O=C(O)c1ccc(-n2cc(/C=N/Nc3ccc(Br)cc3)c(-c3ccc(F)c(F)c3)n2)cc1,1.56 µg/mL,1.56 µg/mL,3.12 µg/mL,0.78 µg/mL,inactive,inactive,> 80,Non-Toxic,Non-Toxic,12.5,12.5
O=C(O)c1ccc(-n2cc(/C=N/Nc3ccc([N+](=O)[O-])cc3)c(-c3ccc(F)cc3F)n2)cc1,inactive,inactive,inactive,inactive,inactive,inactive,,,,,
O=C(O)c1ccc(-n2cc(/C=N/Nc3ccccc3F)c(-c3ccc(F)cc3F)n2)cc1,25 µg/mL,12.5 µg/mL,25 µg/mL,12.5 µg/mL,inactive,inactive,> 80,Non-Toxic,Non-Toxic,,
O=C(O)c1ccc(-n2cc(/C=N/Nc3c(F)c(F)cc(F)c3F)c(-c3ccc(F)c(F)c3)n2)cc1,12.5 µg/mL,6.25 µg/mL,12.5 µg/mL,inactive,inactive,inactive,,,,,
O=C(O)c1ccc(-n2cc(/C=N/Nc3c(F)c(F)c(F)c(F)c3F)c(-c3ccc(F)cc3F)n2)cc1,inactive,inactive,inactive,inactive,inactive,inactive,,,,,
O=C(O)c1ccc(-n2cc(/C=N/Nc3c(F)c(F)cc(F)c3F)c(-c3ccc(F)cc3F)n2)cc1,inactive,inactive,inactive,inactive,inactive,inactive,,,,,
O=C(O)c1ccc(-n2cc(/C=N/Nc3ccccc3)c(-c3ccc(F)cc3F)n2)cc1,25 µg/mL,25 µg/mL,25 µg/mL,25 µg/mL,inactive,inactive,> 80,Non-Toxic,Non-Toxic,,
O=C(O)c1ccc(-n2cc(/C=N/Nc3ccc(C(F)(F)F)cc3)c(-c3ccc(F)c(F)c3)n2)cc1,0.78 µg/mL,0.78 µg/mL,0.78 µg/mL,3.12 µg/mL,inactive,inactive,> 80,Non-Toxic,Non-Toxic,6.25,3.12
O=C(O)c1ccc(-n2cc(/C=N/Nc3cc(F)ccc3F)c(-c3ccc(F)cc3F)n2)cc1,12.5 µg/mL,3.12 µg/mL,12.5 µg/mL,12.5 µg/mL,inactive,inactive,,,,,
O=C(O)c1ccc(-n2cc(/C=N/Nc3cccc(F)c3)c(-c3ccc(F)cc3F)n2)cc1,25 µg/mL,12.5 µg/mL,25 µg/mL,6.25 µg/mL,inactive,inactive,> 80,Non-Toxic,Non-Toxic,,
O=C(O)c1ccc(N/N=C/c2cn(-c3ccc(C(=O)O)cc3)nc2-c2ccc(F)c(F)c2)cc1,inactive,inactive,inactive,inactive,inactive,inactive,,,,,
O=C(O)c1ccc(-n2cc(/C=N/Nc3ccc(Cl)cc3)c(-c3ccc(F)c(F)c3)n2)cc1,6.25 µg/mL,6.25 µg/mL,6.25 µg/mL,1.56 µg/mL,inactive,inactive,> 80,Non-Toxic,Non-Toxic,,
O=C(O)c1ccc(-n2cc(/C=N/Nc3cc(F)ccc3F)c(-c3ccc(F)c(F)c3)n2)cc1,inactive,3.12 µg/mL,inactive,6.25 µg/mL,inactive,inactive,69,Non-Toxic,Non-Toxic,,
O=C(O)c1ccc(-n2cc(/C=N/Nc3ccc(F)cc3)c(-c3ccc(F)c(F)c3)n2)cc1,25 µg/mL,25 µg/mL,25 µg/mL,6.25 µg/mL,inactive,inactive,> 80,Non-Toxic,Non-Toxic,,
O=C(O)c1ccc(-n2cc(/C=N/Nc3ccccc3)c(-c3ccc(F)c(F)c3)n2)cc1,25 µg/mL,25 µg/mL,25 µg/mL,6.25 µg/mL,inactive,inactive,> 80,Non-Toxic,Non-Toxic,,
O=C(O)c1ccc(N/N=C/c2cn(-c3ccc(C(=O)O)cc3)nc2-c2ccc(F)cc2F)cc1,inactive,inactive,inactive,inactive,inactive,inactive,,,,,
O=C(O)c1cn(C2CC2)c2cc(N3CCNCC3)c(F)cc2c1=O [CIPROFLOXACIN],,1.56 µg/mL,,,,,,,,,
O=C(O)c1ccc(-n2cc(/C=N/Nc3ccc(F)cc3)c(-c3ccc(F)cc3F)n2)cc1,25 µg/mL,6.25 µg/mL,25 µg/mL,6.25 µg/mL,inactive,inactive,,,,,
CN[C@H](CC(C)C)C(=O)N[C@H]1C(=O)N[C@@H](CC(N)=O)C(=O)N[C@H]2C(=O)N[C@H]3C(=O)N[C@H](C(=O)N[C@H](C(=O)O)c4cc(O)cc(O)c4-c4cc3ccc4O)[C@H](O)c3ccc(c(Cl)c3)Oc3cc2cc(c3O[C@@H]2O[C@H](CO)[C@@H](O)[C@H](O)[C@H]2O[C@H]2C[C@](C)(N)[C@H](O)[C@H](C)O2)Oc2ccc(cc2Cl)[C@H]1O [VANCOMYCIN],12.5 µg/mL,,6.25 µg/mL,,,,,,,,
